Our source for the Growth inhibition and Quenching values is ChEMBL document CHEMBL1132450, “New natural sesquiterpenes as modulators of daunomycin resistance in a multidrug-resistant Leishmania tropica line” (1999).

In assay [1] the test system is Leishmania tropica. Description: The compound was tested for growth inhibition against DNM-R150 (Leishmania tropica) parasites, at a concentration of 15 uM. The class given is functional. The method, boiled down:
(§1)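 Multidrug-resistant L. tropica DNM-R150 line, kept under continuous 150 µM daunomycin and overexpressing a Pgp-like transporter. Parasites were grown at 28 °C in modified RPMI 1640 with 20% heat-inactivated fetal bovine serum and tested for growth sensitivity to the sesquiterpene.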

The subject of assay [2] is Leishmania tropica. Briefly: The compound was tested for growth inhibition against DNM-R150 (Leishmania tropica) parasites, at a concentration of 30 uM. It is filed as functional. The method, boiled down:
as §1

For assay [3], the system named is Leishmania tropica. Description: The compound was tested for growth inhibition against Wild type parasites, at a concentration of 15 uM. It is filed as functional. The method, boiled down:
(§2)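 Wild-type L. tropica LRC clone, obtained by agar plating. Cultured at 28 °C in modified RPMI 1640 with 20% heat-inactivated fetal bovine serum. Growth sensitivity to the sesquiterpene was assessed.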

Assay [4] concerns Leishmania tropica. Description: The compound was tested for growth inhibition against Wild type parasites, at a concentration of 30 uM. It is filed as functional. The method, boiled down: as §2
Assay [5] can be described thus: The compound was tested for binding activity against nucleotide-binding domain 2, with quenching at 50 uM. The method, boiled down: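 Recombinant Leishmania Pgp-like transporter NBD2, expressed in E. coli M15 [pREP4] and affinity-purified, at 0.2–0.5 µM final in pH 8.5 potassium phosphate buffer with 1 M NaCl, glycerol, HECAMEG and 10 mM imidazole, 25 °C. Sesquiterpene in DMSO (≤2% final) titrated in. Intrinsic fluorescence read at 300–350 nm emission (288 nm excitation), corrected for inner-filter and dilution. Quenching at 50 µM was read graphically from the curve.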

For assay [6], the system named is Leishmania tropica. Briefly: The compound was tested for growth inhibition against DNM-R150 (Leishmania tropica) parasites, at a concentration of 15 uM. The class given is functional. The method, boiled down:
as §1

In assay [7] the test system is Leishmania tropica. Description: The compound was tested for growth inhibition against Wild type parasites, at a concentration of 15 uM. It is filed as functional. The method, boiled down:
as §2

The test system of assay [8] is Leishmania tropica. Briefly: The compound was tested for growth inhibition against Wild type parasites, at a concentration of 30 uM. It is filed as functional. The method, boiled down:
as §2

For assay [9], the system named is Leishmania tropica. Briefly: The compound was tested for growth inhibition against DNM-R150 (Leishmania tropica) parasites, at a concentration of 30 uM. It is filed as functional. The method, boiled down: as §1

For `CC(=O)OC[C@@]12[C@@H](OC(C)=O)CC[C@](C)(O)[C@]13OC(C)(C)[C@H]([C@H](OC(C)=O)[C@H]2OC(=O)c1ccccc1)[C@H]3OC(C)=O`, the Growth inhibition in the assay on Leishmania tropica [1] came to 16.3%; in the assay on Leishmania tropica [2], 49.8%; with Leishmania tropica [3] it was 13.5%; in the assay on Leishmania tropica [4] it was 16.9%. The Quenching in assay [5] amounted to 27%.
With `CCC(C)C(=O)OC[C@]12[C@H](OC(=O)c3ccccc3)[C@@H](OC(C)=O)[C@@H]3[C@@H](OC(C)=O)[C@]1(OC3(C)C)[C@@](C)(O)C[C@H](O)[C@@H]2OC(=O)c1ccccc1` (some centres undefined), the Growth inhibition in the assay on Leishmania tropica [6] is recorded as 77.8%; with Leishmania tropica [7] it was 25.5%; with Leishmania tropica [8], 62.9%; in the assay with Leishmania tropica [9] it was 95.4%.
Turning to `CCC(C)C(=O)OC[C@]12[C@H](OC(=O)c3ccccc3)[C@@H](OC(=O)C(C)CC)[C@@H]3[C@@H](O)[C@]1(OC3(C)C)[C@@](C)(O)C[C@H](O)[C@@H]2OC(C)=O` (some centres undefined), the Growth inhibition with Leishmania tropica [6] is 83.1%; in the assay with Leishmania tropica [7], 5.3%; with Leishmania tropica [8] it was 4%; with Leishmania tropica [9], 92.6%. In addition, in assay [5], the Quenching worked out at 27.5%.
Regarding `CCC(C)C(=O)OC[C@]12[C@H](OC(=O)c3ccccc3)[C@@H](OC(C)=O)[C@@H]3[C@@H](O)[C@]1(OC3(C)C)[C@@](C)(O)C[C@H](OC(C)=O)[C@@H]2OC(C)=O` (some centres undefined), the Growth inhibition is recorded as 26.8% with Leishmania tropica [1], 91.7% in the assay on Leishmania tropica [2], 7.5% with Leishmania tropica [3] and 11.1% with Leishmania tropica [4]. The Quenching in [5] is 30.8%.
For `CCC(C)C(=O)OC[C@]12[C@@H](OC(=O)c3ccccc3)[C@H](OC(=O)c3cccnc3)[C@@H]3[C@@H](OC(C)=O)[C@]1(OC3(C)C)[C@@](C)(O)C[C@H](OC(C)=O)[C@@H]2OC(C)=O` (some centres undefined), the Growth inhibition in the assay with Leishmania tropica [1] is reported as 32.3%; in the assay on Leishmania tropica [2], 82.5%; in the assay with Leishmania tropica [3], 7.5%; in the assay on Leishmania tropica [4], 6.2%. Moreover, the Quenching in assay [5] amounted to 31.8%.
For the compound `CCC(C)C(=O)OC[C@]12[C@H](OC(=O)c3ccccc3)[C@@H](OC(C)=O)[C@@H]3[C@@H](O)[C@]1(OC3(C)C)[C@@](C)(O)C[C@H](OC(=O)c1cccnc1)[C@@H]2O` (some centres undefined), the Growth inhibition in the assay with Leishmania tropica [6] came to 20.8%; in the assay with Leishmania tropica [7], 9.3%; with Leishmania tropica [8] it was 8.4%; in the assay with Leishmania tropica [9], 88.3%. In assay [5], this compound displayed a Quenching of 31.1%.
Take `CCC(C)C(=O)OC[C@]12[C@H](OC(=O)c3ccccc3)[C@@H](OC(C)=O)[C@@H]3[C@@H](O)[C@]1(OC3(C)C)[C@@](C)(O)C[C@H](O)[C@@H]2OC(=O)c1ccccc1` (some centres undefined): the Growth inhibition with Leishmania tropica [6] was 90.5%; with Leishmania tropica [7], 9.8%; in the assay with Leishmania tropica [8] it was 30%; in the assay on Leishmania tropica [9], 96%. Moreover, the Quenching in [5] worked out at 31.4%.
Regarding `CCC(C)C(=O)OC[C@@]12[C@@H](OC(C)=O)CC[C@](C)(O)[C@]13OC(C)(C)[C@H]([C@@H](OC(=O)c1cccnc1)[C@@H]2OC(=O)c1ccccc1)[C@H]3OC(C)=O` (some centres undefined), the Growth inhibition in the assay with Leishmania tropica [6] is 92.9%; in the assay with Leishmania tropica [7], 6.9%; in the assay with Leishmania tropica [8], 13.8%; in the assay on Leishmania tropica [9] it was 96.1%. In addition, the Quenching in assay [5] turned out to be 34.3%.
Consider `CCC(C)C(=O)OC[C@]12[C@H](OC(=O)c3ccccc3)[C@@H](OC(C)=O)[C@@H]3[C@@H](OC(C)=O)[C@]1(OC3(C)C)[C@@](C)(O)C[C@H](OC(C)=O)[C@@H]2OC(C)=O` (some centres undefined), for which the Growth inhibition in the assay on Leishmania tropica [1] came to 40.9%; in the assay with Leishmania tropica [2], 86.1%; with Leishmania tropica [3], 4.9%; in the assay on Leishmania tropica [4], 9.5%. The compound also yielded a Quenching in assay [5] of 22.8%.
